Compounds with a hit are over-represented: about 3.7% of the library has one in this group of screens.
Kir21 block: blocks the mouse Kir2.1 inward-rectifier potassium channel. hit rate 0.85% among 310,000. B-score at 10 µM. P35561. HEK293-Kir2.1, FluxOR thallium flux fluorescence; hits give low values;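 active = fluorescence ratio B-score at or below minus 3 SD of library scores, with starting-brightness B-score within 2 SD, cut at about -4.2 in these data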;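 also: channel flux triggered by added potassium and thallium sulfate stimulus; B-score of peak minus minimum fluorescence over baseline after thallium stimulus; more negative B-score means stronger Kir2.1 block with less thallium influx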
KCNK3 block: human KCNK3 channel inhibition, primary screen. O14649. CHO-KCNK3 thallium flux, FluxOR fluorescence; hits give low values. B-score at 10 µM. hit rate 0.84% among 340,000. AID 602410;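 active = B-score under library mean minus 4 SD, starting fluorescence ratio at most library mean plus 5 SD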;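 also: more negative B-score means stronger inhibition of thallium flux through KCNK3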
KCNQ1 inh: blocks the human KCNQ1 potassium channel; hit rate 1.3% among 310,000; B-score at 10 µM; CHO-K1 KCNQ1, FluxOR thallium flux fluorescence; hits give high values; P51787;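 active = compounds whose thallium flux B-score, printed positive for inhibition, exceeds three library SD while starting fluorescence stays within three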;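 also: channel opened by potassium depolarization with thallium stimulus after 20 min compound exposure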
hERG rescue: compounds protecting human hERG from proarrhythmic drug block. CHO-hERG, FluxOR thallium flux, dofetilide IC70 present. activation (rescue from dofetilide block), less the hit threshold, % at 10 µM. hit rate 0.51% among 310,000. AID 1511;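 active = activation above the mean of controls blocked by dofetilide plus 5 SD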;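 also: thallium influx through hERG after potassium depolarization seen as dye fluorescence rise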
Target sequence (Q12809 whole entry, looked up): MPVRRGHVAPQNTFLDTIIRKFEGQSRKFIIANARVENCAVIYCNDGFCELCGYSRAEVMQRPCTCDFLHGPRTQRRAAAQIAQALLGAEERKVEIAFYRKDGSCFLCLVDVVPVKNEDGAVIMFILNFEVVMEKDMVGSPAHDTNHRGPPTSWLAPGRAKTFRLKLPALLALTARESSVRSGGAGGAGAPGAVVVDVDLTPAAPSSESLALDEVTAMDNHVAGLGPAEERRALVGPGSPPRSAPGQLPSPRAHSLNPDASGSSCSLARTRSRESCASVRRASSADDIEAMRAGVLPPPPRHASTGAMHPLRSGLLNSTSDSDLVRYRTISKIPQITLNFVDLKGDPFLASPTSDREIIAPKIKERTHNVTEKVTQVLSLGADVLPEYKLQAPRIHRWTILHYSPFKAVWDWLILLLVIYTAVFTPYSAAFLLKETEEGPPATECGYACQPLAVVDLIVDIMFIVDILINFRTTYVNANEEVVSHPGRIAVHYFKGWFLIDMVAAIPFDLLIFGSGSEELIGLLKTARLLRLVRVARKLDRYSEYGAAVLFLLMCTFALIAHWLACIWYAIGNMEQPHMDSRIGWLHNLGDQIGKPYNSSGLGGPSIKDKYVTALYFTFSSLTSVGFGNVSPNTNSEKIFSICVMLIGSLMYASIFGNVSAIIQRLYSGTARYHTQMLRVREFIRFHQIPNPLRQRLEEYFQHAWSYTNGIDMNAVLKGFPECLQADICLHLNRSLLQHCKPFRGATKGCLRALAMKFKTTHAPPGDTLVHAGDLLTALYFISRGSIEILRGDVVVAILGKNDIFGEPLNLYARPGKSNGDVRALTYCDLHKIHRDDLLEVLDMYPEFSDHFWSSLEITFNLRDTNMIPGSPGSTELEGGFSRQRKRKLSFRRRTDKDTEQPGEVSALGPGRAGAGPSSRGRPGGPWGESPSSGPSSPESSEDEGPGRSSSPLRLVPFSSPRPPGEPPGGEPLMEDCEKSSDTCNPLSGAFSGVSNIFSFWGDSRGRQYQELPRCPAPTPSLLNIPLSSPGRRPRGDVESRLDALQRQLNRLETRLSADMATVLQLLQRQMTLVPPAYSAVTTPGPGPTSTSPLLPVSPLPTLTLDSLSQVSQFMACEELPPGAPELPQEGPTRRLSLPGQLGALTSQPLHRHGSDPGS
KCNK9 inh: human KCNK9 channel inhibition; Q9NPC2; B-score at 10 µM; HEK293 KCNK9, FluxOR thallium flux fluorescence; hits give low values; hit rate 1.2% among 310,000;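 active = ratio B-score over 3 SD below the library mean, with starting fluorescence within 5 SD of its mean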;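 also: negative B-score means less thallium flux so channel inhibition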
KCNQ1 pot: potentiates or activates the human KCNQ1 potassium channel | P51787 | CHO-K1 KCNQ1, thallium flux FluxOR fluorescence; hits give high values | B-score at 10 µM | hit rate 0.35% among 310,000 | AID 2648;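 active = fluorescence ratio B-score, a plate-corrected score, at least three library SD, with initial intensity B-score within 5 SD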
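Medium – assay buffer, equal DMSO in all wells · Material – CHO-K1 cell line with stable KCNQ1 potassium channel expression · Signal – kinetic FluxOR thallium fluorescence, 10-s 1-Hz baseline, 110-s post-stimulus read · Compound – single concentration per compound, DMSO matched to controls · Schedule – 37 °C overnight plating, 90-min dark dye load, 20-min compound pretreatment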
The depositor's hits bear a star; i = inactive; / = no result given.

SMILES	Kir21 block	KCNK3 block	KCNQ1 inh	hERG rescue	KCNK9 inh	KCNQ1 pot
CCOc1ccc(C(=O)Nc2ccccc2N2CCCC2)cc1	1.66	i	i	-4.8	i	i
O=C(O)CC(Cc1ccccc1)c1ccc2c(c1)OCO2 (stereo not drawn)	0.03	i	i	-16.4	i	i
CCn1cc(/C=C(\NC(=O)c2ccccc2OC)C(=O)NCCCN2CCOCC2)c2ccccc21	0.78	i	i	-9.0	i	i
O=[N+]([O-])c1ccc(CN2CCN(c3ccc([N+](=O)[O-])cc3)CC2)cc1	0.87	i	i	-5.6	i	i
Cc1ccc(C2(C)NC(=O)N(CC(=O)NC(=O)NC(C)(C)C)C2=O)cc1 (stereo not drawn)	-0.44	i	i	-4.0	i	i
COc1ccc(OC)c(CCNC(=O)c2cccc(NC3=NC4CS(=O)(=O)CC4S3)c2)c1 (stereo not drawn)	-0.47	i	i	-10.2	i	i
N#Cc1ccccc1OCC(=O)OCC(=O)NCc1ccc2c(c1)OCO2	/	i	/	/	/	/
CC(C)CCN1CCN(Cc2nc(-c3ccc(F)cc3)cs2)CC1CCO (stereo not drawn)	0.04	i	i	7.1*	i	i
COc1ccccc1-c1nc(S(=O)(=O)c2ccc(Cl)cc2)c(N(C)C)o1	-0.28	i	i	5.4*	i	i
O=Cc1cc(N=Nc2ccccc2Cl)ccc1O	0.99	i	i	-19.6	i	11*
COCc1c(C(=O)NCCOc2ccc(Cl)cc2)oc2ccccc12	/	-8.89*	/	/	/	/
COc1cc(C2c3cc4c(cc3C(OC3OC5COC(c6cccs6)OC5C(O)C3O)C3COC(=O)C23)OCO4)cc(OC)c1O (stereo not drawn)	2.5	i	8*	-13.0	i	i
CC12CC3CC(C)(C1)CC(C(O)CN1CCOCC1)(C3)C2 (stereo not drawn)	-0.15	i	i	-4.3	i	i
CCOC(=O)C1=C(c2ccccc2)NC(=O)NC1c1ccc(OC)cc1 (stereo not drawn)	0.31	i	i	0.0	i	i
O=C(N1CCOCC1)N1c2ccccc2Sc2ccccc21	-2.94	i	i	-0.8	i	i
CC(C)c1ccc(NC(=S)Nc2ccc(OC(F)(F)F)cc2)cc1	-0.76	i	10*	-9.3	i	i
Cc1cc(C)n(CC(=O)NC2CCCc3c2cnn3-c2ccc(C)c(C)c2)n1 (stereo not drawn)	1.44	i	i	-6.8	i	i
COc1ccc(COCC(O)CN(Cc2ccco2)Cc2ccccc2O)cc1 (stereo not drawn)	-6.69*	i	i	-11.6	i	i
Cc1sc2ncnc(N3CCC(C(=O)NNC(=O)COc4ccc(Cl)cc4)CC3)c2c1C	/	i	/	/	/	/
O=C(COc1ccccc1[N+](=O)[O-])NCC1(N2CCOCC2)CCCCC1	/	i	/	/	/	/
CC1CCCC(NC(=O)CSc2cccc[n+]2[O-])C1C (stereo not drawn)	/	i	/	/	/	/
FC(F)(F)c1ccc(N2CCOCC2)c(Nc2nc3ccccc3n3cnnc23)c1	0.63	i	i	-3.8	-7.15*	i
CCN(CC)c1ncnc2scc(C3COc4ccccc4O3)c12 (stereo not drawn)	-1.75	i	i	-9.6	-7.62*	i
CC(=O)Nc1ccc(S(=O)(=O)N2CCC(N3CCCCCC3)CC2)cc1	-0.09	i	i	-3.3	i	i
COc1ccccc1OCC(=O)NC1CCCc2ccccc21 (stereo not drawn)	-4.88*	i	i	-10.5	i	i
C/C(=N\OC(=O)Nc1ccccc1)c1cnn(-c2cc(C(F)(F)F)cc(C)n2)c1C	-1.34	i	i	-6.9	i	i
CCOc1ncccc1C(=O)OCCCC(=O)c1ccc(Br)cc1	/	i	/	/	/	/
COc1ccc(CN(C)c2ccc(S(=O)(=O)N3CCN(C)CC3)cc2[N+](=O)[O-])cc1OC	/	i	/	/	/	/
Cn1cc(/C=C/c2cc[n+](C)cc2)c2cc(Cl)ccc21	-13.9	i	12*	-31.9	i	i
OCC1(Cc2ccc(F)cc2F)CCCN(Cc2ccc(Cl)cc2)C1 (stereo not drawn)	-9.43*	i	i	-5.1	i	i

Compound activity: PubChem BioAssay, Johns Hopkins Ion Channel Center
